Where a SMILES comes first, the peptide text is derived from it. Bridges are numbered along the chain shown (N, C = ends). [ ]: non-standard residue; d: D form. 2Nal = N[C@@H](Cc1ccc2ccccc2c1)C(=O)O; Cit = NC(=O)NCCC[C@H](N)C(=O)O
Tested on: MDA-MB-231
Test: Cytotoxicity against MDA-MB-231 cells
Format: functional
Settings: Homo sapiens
N=C(N)NCCC[C@H](NC(=O)[C@@H]1CSSC[C@H](NC(=O)[C@H](Cc2ccc3ccccc3c2)NC(=O)[C@H](CCCNC(=N)N)NC(=O)[C@@H](N)CCCNC(=N)N)C(=O)N[C@@H](Cc2ccc(O)cc2)C(=O)N[C@@H](CCCNC(N)=O)C(=O)N[C@@H](CCCCN)C(=O)N[C@H](CCCCN)C(=O)N2CCC[C@H]2C(=O)N[C@@H](Cc2ccc(O)cc2)C(=O)N[C@@H](CCCNC(=N)N)C(=O)N[C@@H](CCCNC(N)=O)C(=O)N1)C(N)=O (H-RR[2Nal]CY[Cit]K[dK]PYR[Cit]CR-NH2; disulfide 4-13) showed a CC50 of 410000 nM.

Molecular target: T1, C-X-C chemokine receptor type 4 (Homo sapiens, UniProt P61073)
T1 sequence (P61073 whole entry): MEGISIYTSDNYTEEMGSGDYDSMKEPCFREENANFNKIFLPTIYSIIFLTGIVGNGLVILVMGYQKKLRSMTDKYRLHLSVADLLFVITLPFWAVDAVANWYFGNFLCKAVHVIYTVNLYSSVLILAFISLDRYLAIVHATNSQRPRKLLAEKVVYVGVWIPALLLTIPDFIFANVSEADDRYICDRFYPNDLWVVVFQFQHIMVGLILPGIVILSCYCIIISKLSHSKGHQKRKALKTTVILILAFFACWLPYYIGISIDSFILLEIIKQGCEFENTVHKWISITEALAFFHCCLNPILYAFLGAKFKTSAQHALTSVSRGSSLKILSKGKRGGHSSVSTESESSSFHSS
Test: Antagonist activity at CXCR4 in human U87 cells assessed as inhibition of SDF1-induced modulation of cAMP production by TR-FRET assay
Format: functional, cell-based
Settings: U-87MG ATCC
Method in brief: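 U87 glioma cells overexpressing CD4 and CXCR4 (U87CD4CXCR4), seeded 2500 cells/well in 2% FBS 48 h before test. Cells pretreated with compound at various concentrations for 15 min at room temperature, then challenged with 150 ng/mL SDF-1. SDF-1-driven cAMP reduction measured by TR-FRET LANCE cAMP kit as Gi function readout.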
In the case of c1ccc(NCc2ccc(CNc3ccccn3)cc2)nc1, the Activity is reported as “Dose-dependent effect”.

Tested on: MDA-MB-231
Test: Inhibition of SDF1-mediated invasion of human MDA-MB-231 cells
Format: functional, cell-based
Settings: not given
Method in brief: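 Matrigel invasion chamber; MDA-MB-231 cells mixed with compound before seeding in top chamber, 200 ng/mL SDF-1α in bottom chamber as chemoattractant. Incubated 22 h in humidified incubator. Non-invading cells swabbed off the top. Invaded cells on the underside fixed in methanol, stained with H&E and counted to give invasion rate.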
Molecule c1ccc(NCc2ccc(CNc3ccccn3)cc2)nc1 has an EC50 of 5.2 nM.

Molecular target: T1, C-X-C chemokine receptor type 4
Test: Displacement of biotinylated TN14003 from CXCR4 in MDA-MB-231 cells
Format: cell-based
Settings: not given
Method in brief: (§1)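 MDA-MB-231 cells (2 × 10^4) seeded 2 days before. Exposed to compound at 1, 10, 100 or 1000 nM for 10 min at room temperature, then fixed in ice-cold 4% paraformaldehyde. After rehydration in PBS and avidin/biotin blocking, incubated 45 min at room temperature with 0.05 µg/mL biotinylated TN14003, then streptavidin-rhodamine 30 min. Residual binding assessed by fluorescence microscopy.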
Molecule COc1ccccc1NCc1ccc(CNc2ccccc2OC)cc1 has an EC of 10 nM. Work on N=C(N)c1ccc(CN)cc1 yielded an EC of over 1000 nM. Molecule C(=N\NC1=NCCN1)/c1ccc(/C=N/NC2=NCCN2)cc1 has an EC of over 1000 nM. Molecule c1ccc(NCc2ccc(CNc3ccccc3)c3ccccc23)cc1 has an EC of 100 nM. In the case of CC(Nc1ccccc1)c1ccc(C(C)Nc2ccccc2)cc1 (stereo not given), the EC is reported as 50 nM. With O=[N+]([O-])c1ccc(NCc2ccc(CNc3ccc([N+](=O)[O-])cc3)cc2)cc1 the EC was 1000 nM. CN(C)Cc1ccc(CN(C)C)cc1 showed an EC of over 1000 nM. In the case of CN(C)CCNCc1ccc(CNCCN(C)C)cc1, the EC is reported as over 1000 nM. In the case of COc1cccc(NC(=O)c2ccc(C(=O)Nc3cccc(OC)c3)cc2)c1, the EC is reported as 1000 nM. For Fc1ccccc1NCc1ccc(CNc2ccccc2F)cc1, the EC was 1 nM. With c1ccc(NCc2ccc(CNc3ccccc3)cc2)cc1 the EC was 10 nM. Molecule c1ccc(NCc2cccc(CNc3ccccc3)c2)cc1 has an EC of 10 nM. For Fc1cccc(NCc2ccc(CNc3cccc(F)c3)cc2)c1, the EC was 100 nM. NC(=O)c1ccc(C(N)=O)cc1 gave an EC of over 1000 nM. N=C(N)c1ccc(C(=N)N)cc1 showed an EC of over 1000 nM. FC(F)(F)c1cccc(NCc2ccc(CNc3cccc(C(F)(F)F)c3)cc2)c1 gave an EC of 1000 nM. In the case of Cc1c(C)c(CN)c(C)c(C)c1CN, the EC is reported as over 1000 nM. With c1ccc(NCc2ccccc2CNc2ccccc2)cc1 the EC was 100 nM. c1ccc(NC[C@H]2CC[C@H](CNc3ccccc3)CC2)cc1 gave an EC of over 1000 nM. Molecule CN(Cc1ccc(CN(C)c2ccccc2)cc1)c1ccccc1 has an EC of 100 nM. Cc1ccc(NCc2ccc(CNc3ccc(C)cc3)cc2)cc1 gave an EC of 10 nM. c1ccc(NCc2ccc(CNc3ccccn3)cc2)nc1 showed an EC50 of 1 nM. N=C(N)NCc1ccc(CNC(=N)N)cc1 showed an EC of over 1000 nM. c1ccc(CNc2ccccc2)cc1 showed an EC of over 1000 nM. Molecule N=C(N)Nc1ccc(NC(=N)N)cc1 has an EC of over 1000 nM. Molecule COc1ccc(NCc2ccc(CNc3ccc(OC)cc3)cc2)cc1 has an EC of 25 nM. With c1ccc(NCc2c3ccccc3c(CNc3ccccc3)c3ccccc23)cc1 the EC was 100 nM. Molecule c1ccc(NCc2cc(CNc3ccccc3)cc(CNc3ccccc3)c2)cc1 has an EC of over 1000 nM. Work on Cc1c(C)c(CNc2ccccc2)c(C)c(C)c1CNc1ccccc1 yielded an EC of 10 nM. In the case of N=C(N)N/N=C/c1ccc(/C=N/NC(=N)N)cc1, the EC is reported as 100 nM. For N#Cc1ccc(NCc2ccc(CNc3ccc(C#N)cc3)cc2)cc1, the EC was 1000 nM. With CCc1ccc(NCc2ccc(CNc3ccc(CC)cc3)cc2)cc1 the EC was 20 nM. Work on O=[N+]([O-])c1cccc(NCc2ccc(CNc3cccc([N+](=O)[O-])c3)cc2)c1 yielded an EC of 1 nM. With COc1cccc(NCc2ccc(CNc3cccc(OC)c3)cc2)c1 the EC was 1 nM. For c1cc(CNC2=NCCN2)ccc1CNC1=NCCN1, the EC was over 1000 nM. For Cc1cc(CNc2ccccc2)c(C)cc1CNc1ccccc1, the EC was 200 nM. c1ccc(CNCc2ccc(CNCc3ccccc3)cc2)cc1 showed an EC of 80 nM. Molecule Cc1cc(CN)c(C)cc1CN has an EC of over 1000 nM. With Fc1ccc(NCc2ccc(CNc3ccc(F)cc3)cc2)cc1 the EC was 1000 nM. In the case of c1ccc(NCCNCc2ccc(CNCCNc3ccccc3)cc2)cc1, the EC is reported as over 1000 nM. Oc1cc(CN2CCOCC2)c(O)cc1CN1CCOCC1 showed an EC of over 1000 nM. With NCc1ccc(CN)cc1 the EC was over 1000 nM. C[N+](C)(C)Cc1ccc(C[N+](C)(C)C)cc1 gave an EC of over 1000 nM. Molecule c1ccc(-c2nc(-c3ccc(-c4nc(-c5ccccc5)c(-c5ccccc5)[nH]4)cc3)[nH]c2-c2ccccc2)cc1 has an EC of over 1000 nM.

Same assay, conditions: read-out: EC50
With c1ccc(NCc2ccc(CNc3ccccn3)cc2)nc1 the EC50 was 0.3 nM.

Tested on: not listed separately
Test: Selectivity index, ratio of IC50 for CXCR4 to CC50 for MDA-MB-231 cells
Format: functional, Homo sapiens
Settings: not given
N=C(N)NCCC[C@H](NC(=O)[C@@H]1CSSC[C@H](NC(=O)[C@H](Cc2ccc3ccccc3c2)NC(=O)[C@H](CCCNC(=N)N)NC(=O)[C@@H](N)CCCNC(=N)N)C(=O)N[C@@H](Cc2ccc(O)cc2)C(=O)N[C@@H](CCCNC(N)=O)C(=O)N[C@@H](CCCCN)C(=O)N[C@H](CCCCN)C(=O)N2CCC[C@H]2C(=O)N[C@@H](Cc2ccc(O)cc2)C(=O)N[C@@H](CCCNC(=N)N)C(=O)N[C@@H](CCCNC(N)=O)C(=O)N1)C(N)=O (H-RR[2Nal]CY[Cit]K[dK]PYR[Cit]CR-NH2; disulfide 4-13) showed a Ratio of 680000.

Molecular target: T1, C-X-C chemokine receptor type 4
Test: Inhibition of CXCR4 in MDA-MB-231 cells
Format: cell-based
Settings: not given
Method in brief: as §1
Molecule N=C(N)NCCC[C@H](NC(=O)[C@@H]1CSSC[C@H](NC(=O)[C@H](Cc2ccc3ccccc3c2)NC(=O)[C@H](CCCNC(=N)N)NC(=O)[C@@H](N)CCCNC(=N)N)C(=O)N[C@@H](Cc2ccc(O)cc2)C(=O)N[C@@H](CCCNC(N)=O)C(=O)N[C@@H](CCCCN)C(=O)N[C@H](CCCCN)C(=O)N2CCC[C@H]2C(=O)N[C@@H](Cc2ccc(O)cc2)C(=O)N[C@@H](CCCNC(=N)N)C(=O)N[C@@H](CCCNC(N)=O)C(=O)N1)C(N)=O (H-RR[2Nal]CY[Cit]K[dK]PYR[Cit]CR-NH2; disulfide 4-13) has an IC50 of 0.6 nM.

From ChEMBL document CHEMBL1138262, “Discovery of small molecule CXCR4 antagonists” (J Med Chem, 2007)
